The source of these data is ChEMBL document CHEMBL4513216, “Probing the Open Global Health Chemical Diversity Library for Multistage-Active Starting Points for Next-Generation Antimalarials” (ACS Infect Dis, 2020).

This data set in a line: Toxicity liver stage against HepG2, at 10uM. Type of data set: cell-based. As to conditions: human, HepG2-A16-CD81EGFP cells; read-out: INHIBITION
Set-up: test concentration 10 uM, cell line HepG2-A16-CD81EGFP. The method in brief: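 Uninfected HepG2-A16-CD81EGFP cells, 3 × 10^3 per well, 1536-well, plated on prespotted compound at 10 μM final, parasite-free screening media added to match infected plates; puromycin 10 μM positive, DMSO 0.5% negative; run in parallel with 48 h PbLuc assay at 37 °C, 5% CO2; viability by CellTiter-Glo luminescence, normalized to controls.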
Consider `Cc1cccn2c(=O)cc(CN3CCCC3Cn3cccn3)nc12` (stereo unspecified), for which the cytotoxicity at 10 µM is -4.55%.

For `CC1CN(CCc2ccncc2)CCO1` (stereo unspecified), the cytotoxicity at 10 µM was -1.99%. `Cc1ccc(C)c(OCCN(C)C(=O)CCc2cn[nH]c2)c1`: the cytotoxicity at 10 µM was 1.69%. Take `Cn1c(=O)[nH]c(=O)c2c1nc1n2CC(c2ccc(Cl)cc2)O1` (stereo unspecified): the cytotoxicity at 10 µM was -176%.

As to `Cc1nc(C)n(C2CCCN(C(=O)CCCc3ccccn3)C2)n1` (stereo unspecified), the cytotoxicity at 10 µM is -0.586%. Take `O=C(c1ccc2c(c1)CCC2)N1CCCCC1C1OCCO1` (stereo unspecified): the cytotoxicity at 10 µM came to 0.197%. With `Cc1noc(NS(=O)(=O)c2ccc(Cl)s2)c1C`, the cytotoxicity at 10 µM was 5.3%. Consider `O=C(CCc1ccco1)Nc1ncn(CC(=O)N2CCCCCC2)n1`, for which the cytotoxicity at 10 µM is -2.29%. As for `COCCn1c(-c2cccc(OC)c2)cnc1NC(=O)NCCC(C)C`, the cytotoxicity at 10 µM amounted to 12.9%.

Turning to `Cn1cc(-c2csc(N3CCCCCC3)n2)cn1`, the cytotoxicity at 10 µM stood at 4.22%. Turning to `CN(C)C(=O)N1CCC(C(=O)NCCNc2ncccc2C#N)CC1`, the cytotoxicity at 10 µM turned out to be 18.3%. For `CN(C)C(=O)c1ccc(-c2cccc3c2CCNC3)cc1`, the cytotoxicity at 10 µM is -2.31%. Under `CC(C)n1cnnc1CN1CCC2(CCCN(C3CCCCC3)C2=O)C1` (stereo unspecified) stands -123%. Regarding `CCN(Cc1noc(C)n1)C(=O)C(c1cccc(C)c1)N(C)C` (stereo unspecified), the cytotoxicity at 10 µM was -1.34%. Under `CCN(C(=O)c1ccc2nncn2c1)C(C)Cc1ccc(OC)cc1` (stereo unspecified) stands -5.53%. Under `CC(C(=O)NCCOc1cccc(Cl)c1)n1cncn1` (stereo unspecified) stands -3.53%. `Cc1ncsc1CCN(C)C(=O)c1c(O)cccc1O`: the cytotoxicity at 10 µM was 0.417%.

As to `O=C(c1ccc[nH]1)N1CCCC2(CCCN2Cc2cccnc2)C1` (stereo unspecified), the cytotoxicity at 10 µM came to 3.83%. As for `CN(C)CC1CN(Cc2coc(-c3cccs3)n2)CCO1` (stereo unspecified), the cytotoxicity at 10 µM was 4.48%. As to `COCCn1cc(CC(=O)Nc2c(C)nn(C)c2C)c2ccccc21`, the cytotoxicity at 10 µM was found to be 1.18%. In the case of `c1cnc(NCc2cncc3c2CCN(Cc2ccoc2)C3)nc1`, the cytotoxicity at 10 µM is -70.9%. Turning to `CCn1ccnc1CN1CCCC(CO)(Cc2cccc(Cl)c2)C1` (stereo unspecified), the cytotoxicity at 10 µM is -0.0444%. As for `CCC(C)Nc1ccc2c(c1)C1(CCOCC1)C(=O)N2c1ccccc1` (stereo unspecified), the cytotoxicity at 10 µM was determined as 8.7%. The result for `Cc1cc(NC(=O)NC(C)CN2CCN(c3ccccc3)CC2)on1` (stereo unspecified) reads 11.5%; that for `O=C1CN([C@@H]2CC[C@@H](NS(=O)(=O)c3ccc(F)cc3)[C@H]2O)CCN1`, -2.11%. For the compound `CC(C)CN1C(=O)CC(N2CCN(c3ccc(F)cc3)CC2)C1=O` (stereo unspecified), the cytotoxicity at 10 µM turned out to be 6.56%. `Cc1c(CNC(=O)NCc2cccc(-n3cncn3)c2)cnn1C`: the cytotoxicity at 10 µM was 1.78%.

For `Cc1occc1CNc1ncccc1S(N)(=O)=O`, the cytotoxicity at 10 µM is -149%. Regarding `Cc1ncsc1C(=O)NC1CCN(Cc2ccc(C(F)(F)F)cc2)CC1`, the cytotoxicity at 10 µM is 15.5%. For `Cc1nn(C)c(N2CCOCC2)c1CNC(c1ccccc1)C1CC1` (stereo unspecified), the cytotoxicity at 10 µM worked out at 4.45%. The result for `O=C(NCCc1cccs1)[C@]12COC[C@H]1CN(C1CCOCC1)C2` reads -116%; that for `CCOCC1CN(Cc2cnn(C)c2)Cc2nn(CC3CC3)cc21` (stereo unspecified), -75.9%. In the case of `Cc1cc(C)n(CC(=O)N2C[C@H]3CC[C@@H](C2)N(CC2CCC2)C3)c(=O)n1`, the cytotoxicity at 10 µM came out at 13.3%. With `O=C([C@H]1CCCN1)N1CC2(CCNCC2)c2cc(Cl)ccc21`, the cytotoxicity at 10 µM was found to be 0.286%. On to `O=C(Nc1cnn(CC(=O)N2CCCCO2)c1)c1ccccn1`, for which the cytotoxicity at 10 µM was -0.0294%. Under `O=C(c1cc(F)ccc1Br)N1CCN(C(=O)C2CC2)CC1` stands 4.9%. Under `CCOCC1CN(Cc2ccc(OC)cc2)Cc2nn(CC3CC3)cc21` (stereo unspecified) stands 18%. Under `Cc1nc(CN2CCN(C(C)C(=O)NC3CCCC3)CC2)cs1` (stereo unspecified) stands -3.9%; under `CNS(=O)(=O)c1ccc(CNC(=O)c2ccccn2)cc1`, 10.2%. For `Cc1cc(NC(=O)C(C)Nc2ccn(Cc3ccccn3)n2)on1` (stereo unspecified), the cytotoxicity at 10 µM was -2.06%.

On to `CC(NC(=O)COc1cccc[n+]1[O-])C1CC1` (stereo unspecified), for which the cytotoxicity at 10 µM is -6.66%. As for `O=C(O)C1CN(Cc2cnc(C3CCCCC3)nc2)CCO1` (stereo unspecified), the cytotoxicity at 10 µM is -6.08%. With `CCN1CCC(NC(=O)CN2CCCC2Cn2cccn2)CC1` (stereo unspecified), the cytotoxicity at 10 µM turned out to be 1.98%. For `Cc1cc2n(n1)CC(CNCc1ccc(N3CCOCC3)nc1)CN2` (stereo unspecified), the cytotoxicity at 10 µM is -15.3%. Under `CC1CCCN1C1CCN(C(=O)c2cccc(-c3ccoc3)c2)CC1` (stereo unspecified) stands -9.63%. In the case of `CNC(=O)[C@H]1C[C@H]2CN(C(=O)Nc3ccc(F)cc3)C[C@@H]1O2`, the cytotoxicity at 10 µM worked out at 3.28%. As for `Cc1nnc(N2CC[C@H]3C[C@H](C(=O)N4CCOCC4)O[C@H]3C2)s1`, the cytotoxicity at 10 µM is -0.671%. With `Cc1cc(C)n(CCCN(C)c2cc(C3CC3)ncn2)n1`, the cytotoxicity at 10 µM was -0.609%. With `O=C(O)C1c2nc[nH]c2CCN1CC(c1ccccc1)c1ccccc1` (stereo unspecified), the cytotoxicity at 10 µM was -7.97%.

For `CCOc1c(Cl)cc(Cl)cc1CNCCCn1ccnc1`, the cytotoxicity at 10 µM was -1.32%. As to `O=C(c1nnn(-c2ccc(F)cc2)n1)N(CCO)Cc1ccccc1`, the cytotoxicity at 10 µM was found to be 1.56%. Take `C[C@H]1CN(Cc2cccc(F)c2)C[C@@]12CCN(CC(=O)N(C)C)C2=O`: the cytotoxicity at 10 µM was -7.13%.

`c1cncc(CC2CN(c3cccnc3)CCO2)c1` (stereo unspecified): the cytotoxicity at 10 µM was -0.41%. Consider `O=C(O)[C@@H]1CN(C(=O)c2ccc3nccnc3c2)C[C@H]1c1ccncc1`, for which the cytotoxicity at 10 µM was -11.3%.

Regarding `CN1CCc2[nH]nc(C(=O)N3CCC4(CCCO4)CC3)c2C1`, the cytotoxicity at 10 µM was -47.1%. Regarding `O=C(COc1cccc(F)c1)N1C[C@@H](O)[C@H](N2CCOCC2)C1`, the cytotoxicity at 10 µM came out at 6.02%. On to `CCn1cc(CN2CCCN(C(=O)c3ccoc3)CC2)cn1`, for which the cytotoxicity at 10 µM was -18.8%. As for `CC(C)=CCN1CC2(CCN(C(=O)CCn3ccnc3C)CC2)CC1=O`, the cytotoxicity at 10 µM is -6.3%.

Consider `O=C1N(CCO)CCCC12CCN(Cc1nnc(C3CC3)o1)C2` (stereo unspecified), for which the cytotoxicity at 10 µM was 5.27%. Consider `Cn1cccc1C(=O)NC[C@]12COC[C@H]1CN(Cc1nccs1)C2`, for which the cytotoxicity at 10 µM is -2.74%. As for `CC(C)[C@H](NC(=O)NC1CCS(=O)(=O)C1)C(=O)NCc1cccnc1` (stereo partly specified), the cytotoxicity at 10 µM was determined as 5.47%. Take `CC(C)NC(=O)CNC(=O)N1CCc2c([nH]c3ccc(Cl)cc23)C1`: the cytotoxicity at 10 µM stood at 7.15%. As to `CC(C)c1nc(C2CCCN2C(=O)c2ccc(C#N)cn2)no1` (stereo unspecified), the cytotoxicity at 10 µM was -3.19%.

For `CC(NC(=O)NCc1cccc(F)c1)(C(=O)O)c1ccco1` (stereo unspecified), the cytotoxicity at 10 µM is -3.33%. As for `CCC[C@@H]1CN(c2ncnc3sccc23)C[C@H]1NS(C)(=O)=O`, the cytotoxicity at 10 µM was -1.25%. Regarding `CC(C)(C)c1cnc(CN2CCN(c3ncccn3)CC2)o1`, the cytotoxicity at 10 µM was -18.1%. Take `CC(C)NC(=O)c1csc(NC2CC2)n1`: the cytotoxicity at 10 µM is -2.72%. Take `Cc1cnccc1CN1C[C@@H](O)[C@H](Oc2cccc(F)c2)C1`: the cytotoxicity at 10 µM amounted to 2.21%. On to `Cn1ccnc1CN1CCN(CC(O)c2ccco2)CC1` (stereo unspecified), for which the cytotoxicity at 10 µM came to 2.38%.

Turning to `Cc1cnc(CN2CCOC(CN(C)c3cccnn3)C2)cn1` (stereo unspecified), the cytotoxicity at 10 µM came to 3.64%. For `CCCC(=O)NC1CCc2c(ccc(=O)n2Cc2csc(C)n2)C1` (stereo unspecified), the cytotoxicity at 10 µM is 3.79%.
